Measurements reported in ChEMBL document CHEMBL5058577, “EUbOPEN Chemogenomics Library 2 (Multiplex)” (2022).

Tested on: U2OS
Test: Multiplex assay against U2OS
Assay type: toxicity, cell-based
Details: human
Outline: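 Phenotypes for tubulin, mitochondrial mass and membrane permeability are expressed as per cents of healthy-nucleus cells. Cells were stained live at seeding with Hoechst33342, BioTracker Green Microtubule Cytoskeleton Dye, MitoTracker Red and Annexin V Alexa Fluor 680, then imaged after compound addition on a CQ1 microscope at 37°C and 5% CO2. Machine-learning gating in CellPathfinder separated Hoechst high-intensity objects from normal cells, divided normal cells by nuclear state (healthy, pyknosed, fragmented) and divided pyknosed cells into mitotic or apoptotic.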

[1] = 12 h, 1 µM, compound concentration 1 uM, replicate 1
[2] = 12 h, 1 µM, compound concentration 1 uM, replicate 2
[3] = 12 h, 10 µM, compound concentration 10 uM, replicate 1
[4] = 12 h, 10 µM, compound concentration 10 uM, replicate 2
[5] = 24 h, 1 µM, compound concentration 1 uM, replicate 1
[6] = 24 h, 1 µM, compound concentration 1 uM, replicate 2
[7] = 24 h, 10 µM, compound concentration 10 uM, replicate 1
[8] = 24 h, 10 µM, compound concentration 10 uM, replicate 2
[9] = 48 h, 1 µM, compound concentration 1 uM, replicate 1
[10] = 48 h, 1 µM, compound concentration 1 uM, replicate 2
[11] = 48 h, 10 µM, compound concentration 10 uM, replicate 1
[12] = 48 h, 10 µM, compound concentration 10 uM, replicate 2

SMILES: N[C@@]1(C(=O)O)CO[C@H]2[C@H](C(=O)O)[C@H]21 [LY-379268]
- Population Apoptotic (%) [1]: 85%
- Population Fragmented Nuclei (%) [1]: 20%
- Population Healthy Nuclei (%) [1]: 76%
- Population Hoechst High Intensity Objects (%) [1]: 0%
- Population Membrane Permeable-Phenotype (%) [1]: 2%
- Population Mitochondria Different-Phenotype (%) [1]: 1%
- Population Mitotic Cells (%) [1]: 14%
- Population Normal (%) [1]: 99%
- Population Pyknosed Nuclei (%) [1]: 3%
- Population Tubulin-Different-Phenotype (%) [1]: 1%
- Total Cell Count [1]: 211
- Population Apoptotic (%) [2]: 100%
- Population Fragmented Nuclei (%) [2]: 17%
- Population Healthy Nuclei (%) [2]: 79%
- Population Membrane Permeable-Phenotype (%) [2]: 8%
- Population Mitochondria Different-Phenotype (%) [2]: 2%
- Population Mitotic Cells (%) [2]: 0%
- Population Pyknosed Nuclei (%) [2]: 2%
- Population Tubulin-Different-Phenotype (%) [2]: 3%
- Total Cell Count [2]: 108
- Population Apoptotic (%) [3]: 63%
- Population Fragmented Nuclei (%) [3]: 30%
- Population Healthy Nuclei (%) [3]: 61%
- Population Hoechst High Intensity Objects (%) [3]: 0%
- Population Membrane Permeable-Phenotype (%) [3]: 8%
- Population Mitochondria Different-Phenotype (%) [3]: 2%
- Population Mitotic Cells (%) [3]: 36%
- Population Normal (%) [3]: 99%
- Population Pyknosed Nuclei (%) [3]: 7%
- Population Tubulin-Different-Phenotype (%) [3]: 3%
- Total Cell Count [3]: 264
- Population Apoptotic (%) [4]: 80%
- Population Fragmented Nuclei (%) [4]: 19%
- Population Healthy Nuclei (%) [4]: 77%
- Population Hoechst High Intensity Objects (%) [4]: 1%
- Population Membrane Permeable-Phenotype (%) [4]: 4%
- Population Mitochondria Different-Phenotype (%) [4]: 1%
- Population Mitotic Cells (%) [4]: 20%
- Population Normal (%) [4]: 98%
- Population Pyknosed Nuclei (%) [4]: 3%
- Population Tubulin-Different-Phenotype (%) [4]: 1%
- Total Cell Count [4]: 143
- Population Apoptotic (%) [5]: 88%
- Population Fragmented Nuclei (%) [5]: 20%
- Population Healthy Nuclei (%) [5]: 71%
- Population Hoechst High Intensity Objects (%) [5]: 1%
- Population Membrane Permeable-Phenotype (%) [5]: 1%
- Population Mitochondria Different-Phenotype (%) [5]: 1%
- Population Mitotic Cells (%) [5]: 11%
- Population Normal (%) [5]: 98%
- Population Pyknosed Nuclei (%) [5]: 7%
- Population Tubulin-Different-Phenotype (%) [5]: 1%
- Total Cell Count [5]: 245
- Population Apoptotic (%) [6]: 100%
- Population Fragmented Nuclei (%) [6]: 11%
- Population Healthy Nuclei (%) [6]: 79%
- Population Hoechst High Intensity Objects (%) [6]: 0%
- Population Membrane Permeable-Phenotype (%) [6]: 12%
- Population Mitochondria Different-Phenotype (%) [6]: 2%
- Population Mitotic Cells (%) [6]: 0%
- Population Normal (%) [6]: 100%
- Population Pyknosed Nuclei (%) [6]: 9%
- Population Tubulin-Different-Phenotype (%) [6]: 6%
- Total Cell Count [6]: 133
- Population Apoptotic (%) [7]: 81%
- Population Fragmented Nuclei (%) [7]: 25%
- Population Healthy Nuclei (%) [7]: 66%
- Population Hoechst High Intensity Objects (%) [7]: 1%
- Population Membrane Permeable-Phenotype (%) [7]: 8%
- Population Mitochondria Different-Phenotype (%) [7]: 1%
- Population Mitotic Cells (%) [7]: 18%
- Population Normal (%) [7]: 98%
- Population Pyknosed Nuclei (%) [7]: 7%
- Population Tubulin-Different-Phenotype (%) [7]: 2%
- Total Cell Count [7]: 284
- Population Apoptotic (%) [8]: 90%
- Population Fragmented Nuclei (%) [8]: 16%
- Population Healthy Nuclei (%) [8]: 77%
- Population Membrane Permeable-Phenotype (%) [8]: 4%
- Population Mitochondria Different-Phenotype (%) [8]: 4%
- Population Mitotic Cells (%) [8]: 10%
- Population Pyknosed Nuclei (%) [8]: 6%
- Population Tubulin-Different-Phenotype (%) [8]: 4%
- Total Cell Count [8]: 165
- Population Apoptotic (%) [9]: 92%
- Population Fragmented Nuclei (%) [9]: 13%
- Population Healthy Nuclei (%) [9]: 79%
- Population Hoechst High Intensity Objects (%) [9]: 1%
- Population Membrane Permeable-Phenotype (%) [9]: 3%
- Population Mitochondria Different-Phenotype (%) [9]: 2%
- Population Mitotic Cells (%) [9]: 7%
- Population Normal (%) [9]: 98%
- Population Pyknosed Nuclei (%) [9]: 7%
- Population Tubulin-Different-Phenotype (%) [9]: 3%
- Total Cell Count [9]: 348
- Population Apoptotic (%) [10]: 100%
- Population Fragmented Nuclei (%) [10]: 15%
- Population Healthy Nuclei (%) [10]: 72%
- Population Hoechst High Intensity Objects (%) [10]: 2%
- Population Membrane Permeable-Phenotype (%) [10]: 11%
- Population Mitochondria Different-Phenotype (%) [10]: 5%
- Population Mitotic Cells (%) [10]: 0%
- Population Normal (%) [10]: 97%
- Population Pyknosed Nuclei (%) [10]: 12%
- Population Tubulin-Different-Phenotype (%) [10]: 5%
- Total Cell Count [10]: 178
- Population Apoptotic (%) [11]: 92%
- Population Fragmented Nuclei (%) [11]: 24%
- Population Healthy Nuclei (%) [11]: 68%
- Population Hoechst High Intensity Objects (%) [11]: 2%
- Population Membrane Permeable-Phenotype (%) [11]: 9%
- Population Mitochondria Different-Phenotype (%) [11]: 2%
- Population Mitotic Cells (%) [11]: 7%
- Population Normal (%) [11]: 97%
- Population Pyknosed Nuclei (%) [11]: 7%
- Population Tubulin-Different-Phenotype (%) [11]: 3%
- Total Cell Count [11]: 383
- Population Apoptotic (%) [12]: 90%
- Population Fragmented Nuclei (%) [12]: 11%
- Population Healthy Nuclei (%) [12]: 83%
- Population Membrane Permeable-Phenotype (%) [12]: 3%
- Population Mitotic Cells (%) [12]: 9%
- Population Pyknosed Nuclei (%) [12]: 4%
- Total Cell Count [12]: 228
